Target: Cytochrome P450 2C9 (Homo sapiens, UniProt P11712)
Test: Inhibition of CYP2C9 in human liver microsomes
Type: ADME
Settings: not given

Sequence of Cytochrome P450 2C9 (P11712 whole entry): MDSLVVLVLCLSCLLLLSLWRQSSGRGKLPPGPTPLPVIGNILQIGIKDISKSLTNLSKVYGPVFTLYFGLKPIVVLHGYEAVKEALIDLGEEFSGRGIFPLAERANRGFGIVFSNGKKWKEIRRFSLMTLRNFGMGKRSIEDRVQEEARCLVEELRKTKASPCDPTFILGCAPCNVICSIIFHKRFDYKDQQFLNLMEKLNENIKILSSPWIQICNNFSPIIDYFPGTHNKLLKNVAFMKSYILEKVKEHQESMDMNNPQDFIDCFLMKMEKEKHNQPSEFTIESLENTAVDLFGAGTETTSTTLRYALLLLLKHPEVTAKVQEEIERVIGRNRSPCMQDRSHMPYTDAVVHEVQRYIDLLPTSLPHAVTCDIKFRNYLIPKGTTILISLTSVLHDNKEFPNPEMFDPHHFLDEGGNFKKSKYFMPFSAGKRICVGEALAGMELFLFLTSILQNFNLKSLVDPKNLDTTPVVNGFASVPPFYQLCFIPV

IC50	SMILES
> 10000 nM	Cc1cc2c(cc1F)c(C#N)c(-c1ccc(S(=O)(=O)N[C@@H](C)C(F)(F)F)cn1)n2-c1ncccc1F
> 10000 nM	Cc1cc2c(cc1F)c(C#N)c(-c1ccc(S(=O)(=O)N[C@@H](C)C(F)(F)F)cn1)n2-c1ncc(F)cn1

Target: Cytochrome P450 2D6 (Homo sapiens, UniProt P10635)
Test: Inhibition of CYP2D6 in human liver microsomes
Type: ADME
Settings: not given

Sequence of Cytochrome P450 2D6 (P10635 whole entry): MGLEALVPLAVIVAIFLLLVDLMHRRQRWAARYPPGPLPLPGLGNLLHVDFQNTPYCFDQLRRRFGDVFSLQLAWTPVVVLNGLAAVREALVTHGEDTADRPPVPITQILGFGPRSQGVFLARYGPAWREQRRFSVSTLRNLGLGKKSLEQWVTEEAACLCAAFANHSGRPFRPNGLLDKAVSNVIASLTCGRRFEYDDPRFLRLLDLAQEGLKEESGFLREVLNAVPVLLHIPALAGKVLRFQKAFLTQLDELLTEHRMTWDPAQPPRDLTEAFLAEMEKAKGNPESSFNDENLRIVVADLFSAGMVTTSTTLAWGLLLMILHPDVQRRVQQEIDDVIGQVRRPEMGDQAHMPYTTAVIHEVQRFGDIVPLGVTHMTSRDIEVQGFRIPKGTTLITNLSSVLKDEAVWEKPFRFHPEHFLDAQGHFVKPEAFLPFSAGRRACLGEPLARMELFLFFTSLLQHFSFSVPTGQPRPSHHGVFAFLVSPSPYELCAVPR

IC50	SMILES
> 10000 nM	Cc1cc2c(cc1F)c(C#N)c(-c1ccc(S(=O)(=O)N[C@@H](C)C(F)(F)F)cn1)n2-c1ncccc1F
> 10000 nM	Cc1cc2c(cc1F)c(C#N)c(-c1ccc(S(=O)(=O)N[C@@H](C)C(F)(F)F)cn1)n2-c1ncc(F)cn1

Target: Cytochrome P450 3A4 (Homo sapiens, UniProt P08684)
Test: Inhibition of CYP3A4 in human liver microsomes
Type: ADME
Settings: not given

Sequence of Cytochrome P450 3A4 (P08684 whole entry): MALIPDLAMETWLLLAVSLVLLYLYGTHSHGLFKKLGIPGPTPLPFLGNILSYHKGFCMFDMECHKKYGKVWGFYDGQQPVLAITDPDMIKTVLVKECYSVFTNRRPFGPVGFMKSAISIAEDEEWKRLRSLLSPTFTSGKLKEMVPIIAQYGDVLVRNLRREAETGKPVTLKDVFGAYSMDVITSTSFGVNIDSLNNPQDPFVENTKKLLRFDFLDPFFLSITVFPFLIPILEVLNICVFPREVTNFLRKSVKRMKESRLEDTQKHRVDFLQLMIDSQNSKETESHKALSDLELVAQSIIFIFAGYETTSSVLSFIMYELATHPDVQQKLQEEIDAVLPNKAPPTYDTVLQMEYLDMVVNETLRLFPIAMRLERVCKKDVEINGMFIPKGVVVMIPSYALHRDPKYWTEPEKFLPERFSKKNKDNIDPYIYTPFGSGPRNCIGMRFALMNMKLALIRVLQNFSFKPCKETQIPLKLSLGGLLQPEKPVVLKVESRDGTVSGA

IC50	SMILES
> 10000 nM	Cc1cc2c(cc1F)c(C#N)c(-c1ccc(S(=O)(=O)N[C@@H](C)C(F)(F)F)cn1)n2-c1ncccc1F
> 10000 nM	Cc1cc2c(cc1F)c(C#N)c(-c1ccc(S(=O)(=O)N[C@@H](C)C(F)(F)F)cn1)n2-c1ncc(F)cn1

Test system: not listed separately
Test: Ratio of EC50 for HCV1b Con1 to plasma concentration in Sprague-Dawley rat at 10 mg/kg, po after 6 hrs
Settings: not given

SMILES	Ratio
CCc1cc2c(cc1F)c(C#N)c(-c1ccc(S(=O)(=O)N[C@@H](C)C(F)(F)F)cn1)n2-c1nccs1	347
C[C@H](NS(=O)(=O)c1ccc(-c2c(C#N)c3cc(F)c(C4CC4)cc3n2-c2ccc(F)cn2)nc1)C(F)(F)F	20
Cc1cc2c(cc1F)c(C#N)c(-c1ccc(S(=O)(=O)N[C@@H](C)C(F)(F)F)cn1)n2-c1nccs1	96
Cc1cc2c(cc1F)c(C#N)c(-c1ccc(S(=O)(=O)N[C@@H](C)C(F)(F)F)cn1)n2-c1cccnc1	65
Cc1cc2c(cc1F)c(C#N)c(-c1ccc(S(=O)(=O)N[C@@H](C)C(F)(F)F)cn1)n2-c1ncccc1F	194
Cc1cc2c(cc1F)c(C#N)c(-c1ccc(S(=O)(=O)N[C@@H](C)C(F)(F)F)cn1)n2-c1ncc(F)cn1	187
Cc1cc2c(cc1F)c(C#N)c(-c1ccc(S(=O)(=O)N[C@@H](C)C(F)(F)F)cn1)n2-c1cccs1	29
Cc1cc2c(cc1F)c(C#N)c(-c1ccc(S(=O)(=O)N[C@@H](C)C(F)(F)F)cn1)n2-c1ccccn1	49
Cc1cc2c(cc1F)c(C#N)c(-c1ccc(S(=O)(=O)N[C@@H](C)C(F)(F)F)cn1)n2-c1cccnn1	22
Cc1cc2c(cc1F)c(C#N)c(-c1ccc(S(=O)(=O)N[C@@H](C)C(F)(F)F)cn1)n2-c1cnccn1	9
C[C@H](NS(=O)(=O)c1ccc(-c2c(C#N)c3cc(F)c(C4CC4)cc3n2-c2ncccn2)nc1)C(F)(F)F	75
CCc1cc2c(cc1F)c(C#N)c(-c1ccc(S(=O)(=O)N[C@@H](C)C(F)(F)F)cn1)n2-c1ccc(F)cn1	12
CCc1cc2c(cc1F)c(C#N)c(-c1ccc(S(=O)(=O)N[C@@H](C)C(F)(F)F)cn1)n2-c1ccncc1	47
Cc1cc2c(cc1F)c(C#N)c(-c1ccc(S(=O)(=O)N[C@@H](C)C(F)(F)F)cn1)n2-c1ccncc1	24
CCc1cc2c(cc1F)c(C#N)c(-c1ccc(S(=O)(=O)N[C@@H](C)C(F)(F)F)cn1)n2-c1ncc(C)cn1	44
Cc1cc2c(cc1F)c(C#N)c(-c1ccc(S(=O)(=O)N[C@@H](C)C(F)(F)F)cn1)n2-c1cscn1	35
Cc1cc2c(cc1F)c(C#N)c(-c1ccc(S(=O)(=O)N[C@@H](C)C(F)(F)F)cn1)n2-c1cncs1	38
CCc1cc2c(cc1F)c(C#N)c(-c1ccc(S(=O)(=O)N[C@@H](C)C(F)(F)F)cn1)n2-c1cnccn1	14
Cc1cc2c(cc1F)c(C#N)c(-c1ccc(S(=O)(=O)N[C@@H](C)C(F)(F)F)cn1)n2-c1ccc(F)cn1	42

Test system: not listed separately
Test: AUC (0 to 6 hrs) in Sprague-Dawley rat at 10 mg/kg, po
Type: ADME, organism-based
Set-up: time < 6 hr, dose 10 mg/kg, route oral
Settings: plasma

AUC(0-t) at 6 h	SMILES
2.75 µM·h	CCc1cc2c(cc1F)c(C#N)c(-c1ccc(S(=O)(=O)N[C@@H](C)C(F)(F)F)cn1)n2-c1nccs1
1.7 µM·h	C[C@H](NS(=O)(=O)c1ccc(-c2c(C#N)c3cc(F)c(C4CC4)cc3n2-c2ccc(F)cn2)nc1)C(F)(F)F
1.76 µM·h	Cc1cc2c(cc1F)c(C#N)c(-c1ccc(S(=O)(=O)N[C@@H](C)C(F)(F)F)cn1)n2-c1nccs1
6.39 µM·h	Cc1cc2c(cc1F)c(C#N)c(-c1ccc(S(=O)(=O)N[C@@H](C)C(F)(F)F)cn1)n2-c1cccnc1
8.54 µM·h	Cc1cc2c(cc1F)c(C#N)c(-c1ccc(S(=O)(=O)N[C@@H](C)C(F)(F)F)cn1)n2-c1ncccc1F
4.08 µM·h	Cc1cc2c(cc1F)c(C#N)c(-c1ccc(S(=O)(=O)N[C@@H](C)C(F)(F)F)cn1)n2-c1ncc(F)cn1
0.48 µM·h	Cc1cc2c(cc1F)c(C#N)c(-c1ccc(S(=O)(=O)N[C@@H](C)C(F)(F)F)cn1)n2-c1cccs1
4.52 µM·h	Cc1cc2c(cc1F)c(C#N)c(-c1ccc(S(=O)(=O)N[C@@H](C)C(F)(F)F)cn1)n2-c1ccccn1
3.26 µM·h	Cc1cc2c(cc1F)c(C#N)c(-c1ccc(S(=O)(=O)N[C@@H](C)C(F)(F)F)cn1)n2-c1cccnn1
0.885 µM·h	Cc1cc2c(cc1F)c(C#N)c(-c1ccc(S(=O)(=O)N[C@@H](C)C(F)(F)F)cn1)n2-c1cnccn1
2.04 µM·h	C[C@H](NS(=O)(=O)c1ccc(-c2c(C#N)c3cc(F)c(C4CC4)cc3n2-c2ncccn2)nc1)C(F)(F)F
1.79 µM·h	CCc1cc2c(cc1F)c(C#N)c(-c1ccc(S(=O)(=O)N[C@@H](C)C(F)(F)F)cn1)n2-c1ccc(F)cn1
6.38 µM·h	CCc1cc2c(cc1F)c(C#N)c(-c1ccc(S(=O)(=O)N[C@@H](C)C(F)(F)F)cn1)n2-c1ccncc1
2.6 µM·h	Cc1cc2c(cc1F)c(C#N)c(-c1ccc(S(=O)(=O)N[C@@H](C)C(F)(F)F)cn1)n2-c1ccncc1
7.24 µM·h	CCc1cc2c(cc1F)c(C#N)c(-c1ccc(S(=O)(=O)N[C@@H](C)C(F)(F)F)cn1)n2-c1ncc(C)cn1
10.3 µM·h	Cc1cc2c(cc1F)c(C#N)c(-c1ccc(S(=O)(=O)N[C@@H](C)C(F)(F)F)cn1)n2-c1cscn1
6.27 µM·h	Cc1cc2c(cc1F)c(C#N)c(-c1ccc(S(=O)(=O)N[C@@H](C)C(F)(F)F)cn1)n2-c1cncs1
0.345 µM·h	CCc1cc2c(cc1F)c(C#N)c(-c1ccc(S(=O)(=O)N[C@@H](C)C(F)(F)F)cn1)n2-c1cnccn1
3.45 µM·h	Cc1cc2c(cc1F)c(C#N)c(-c1ccc(S(=O)(=O)N[C@@H](C)C(F)(F)F)cn1)n2-c1ccc(F)cn1

Test system: not listed separately
Test: Toxicity in human HuH7 cells assessed as effect on GAPDH mRNA level
Type: cell-based, Huh-7
Settings: not given
Summary of the method: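 Run in parallel with replicon assay in Con1 replicon Huh-7 cells (0.5% DMSO, 37 °C); endogenous GAPDH mRNA quantified by TaqMan RT-PCR; highest concentration tested 10000 nM.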

SMILES	IC50
CCc1cc2c(cc1F)c(C#N)c(-c1ccc(S(=O)(=O)N[C@@H](C)C(F)(F)F)cn1)n2-c1nccs1	> 10000 nM
C[C@H](NS(=O)(=O)c1ccc(-c2c(C#N)c3cc(F)c(C4CC4)cc3n2-c2ccc(F)cn2)nc1)C(F)(F)F	> 10000 nM
Cc1cc2c(cc1F)c(C#N)c(-c1ccc(S(=O)(=O)N[C@@H](C)C(F)(F)F)cn1)n2-c1nccs1	> 10000 nM
Cc1cc2c(cc1F)c(C#N)c(-c1ccc(S(=O)(=O)N[C@@H](C)C(F)(F)F)cn1)n2-c1cccnc1	> 10000 nM
Cc1cc2c(cc1F)c(C#N)c(-c1ccc(S(=O)(=O)N[C@@H](C)C(F)(F)F)cn1)n2-c1ncccc1F	> 10000 nM
Cc1cc2c(cc1F)c(C#N)c(-c1ccc(S(=O)(=O)N[C@@H](C)C(F)(F)F)cn1)n2-c1ncc(F)cn1	> 10000 nM
Cc1cc2c(cc1F)c(C#N)c(-c1ccc(S(=O)(=O)N[C@@H](C)C(F)(F)F)cn1)n2-c1cccs1	> 10000 nM
Cc1cc2c(cc1F)c(C#N)c(-c1ccc(S(=O)(=O)N[C@@H](C)C(F)(F)F)cn1)n2-c1ccccn1	> 10000 nM
Cc1cc2c(cc1F)c(C#N)c(-c1ccc(S(=O)(=O)N[C@@H](C)C(F)(F)F)cn1)n2-c1cccnn1	> 10000 nM
Cc1cc2c(cc1F)c(C#N)c(-c1ccc(S(=O)(=O)N[C@@H](C)C(F)(F)F)cn1)n2-c1cnccn1	> 10000 nM
C[C@H](NS(=O)(=O)c1ccc(-c2c(C#N)c3cc(F)c(C4CC4)cc3n2-c2ncccn2)nc1)C(F)(F)F	> 10000 nM
CCc1cc2c(cc1F)c(C#N)c(-c1ccc(S(=O)(=O)N[C@@H](C)C(F)(F)F)cn1)n2-c1ccc(F)cn1	> 10000 nM
CCc1cc2c(cc1F)c(C#N)c(-c1ccc(S(=O)(=O)N[C@@H](C)C(F)(F)F)cn1)n2-c1ccncc1	> 10000 nM
Cc1cc2c(cc1F)c(C#N)c(-c1ccc(S(=O)(=O)N[C@@H](C)C(F)(F)F)cn1)n2-c1ccncc1	> 10000 nM
CCc1cc2c(cc1F)c(C#N)c(-c1ccc(S(=O)(=O)N[C@@H](C)C(F)(F)F)cn1)n2-c1ncc(C)cn1	> 10000 nM
Cc1cc2c(cc1F)c(C#N)c(-c1ccc(S(=O)(=O)N[C@@H](C)C(F)(F)F)cn1)n2-c1cscn1	> 10000 nM
Cc1cc2c(cc1F)c(C#N)c(-c1ccc(S(=O)(=O)N[C@@H](C)C(F)(F)F)cn1)n2-c1cncs1	> 10000 nM
CCc1cc2c(cc1F)c(C#N)c(-c1ccc(S(=O)(=O)N[C@@H](C)C(F)(F)F)cn1)n2-c1cnccn1	> 10000 nM
Cc1cc2c(cc1F)c(C#N)c(-c1ccc(S(=O)(=O)N[C@@H](C)C(F)(F)F)cn1)n2-c1ccc(F)cn1	> 10000 nM

Test system: Hepatitis C virus
Test: Antiviral activity against HCV1b Con1 infected in human HuH7 cells assessed as inhibition of viral RNA replication by RT-PCR analysis
Type: functional, organism-based, Hepacivirus hominis
Settings: isolate Con1, Huh-7

EC50	SMILES
2 nM	CCc1cc2c(cc1F)c(C#N)c(-c1ccc(S(=O)(=O)N[C@@H](C)C(F)(F)F)cn1)n2-c1nccs1
12 nM	C[C@H](NS(=O)(=O)c1ccc(-c2c(C#N)c3cc(F)c(C4CC4)cc3n2-c2ccc(F)cn2)nc1)C(F)(F)F
3 nM	Cc1cc2c(cc1F)c(C#N)c(-c1ccc(S(=O)(=O)N[C@@H](C)C(F)(F)F)cn1)n2-c1nccs1
11 nM	Cc1cc2c(cc1F)c(C#N)c(-c1ccc(S(=O)(=O)N[C@@H](C)C(F)(F)F)cn1)n2-c1cccnc1
3 nM	Cc1cc2c(cc1F)c(C#N)c(-c1ccc(S(=O)(=O)N[C@@H](C)C(F)(F)F)cn1)n2-c1ncccc1F
4 nM	Cc1cc2c(cc1F)c(C#N)c(-c1ccc(S(=O)(=O)N[C@@H](C)C(F)(F)F)cn1)n2-c1ncc(F)cn1
2 nM	Cc1cc2c(cc1F)c(C#N)c(-c1ccc(S(=O)(=O)N[C@@H](C)C(F)(F)F)cn1)n2-c1cccs1
18 nM	Cc1cc2c(cc1F)c(C#N)c(-c1ccc(S(=O)(=O)N[C@@H](C)C(F)(F)F)cn1)n2-c1ccccn1
13 nM	Cc1cc2c(cc1F)c(C#N)c(-c1ccc(S(=O)(=O)N[C@@H](C)C(F)(F)F)cn1)n2-c1cccnn1
9 nM	Cc1cc2c(cc1F)c(C#N)c(-c1ccc(S(=O)(=O)N[C@@H](C)C(F)(F)F)cn1)n2-c1cnccn1
6 nM	C[C@H](NS(=O)(=O)c1ccc(-c2c(C#N)c3cc(F)c(C4CC4)cc3n2-c2ncccn2)nc1)C(F)(F)F
13 nM	CCc1cc2c(cc1F)c(C#N)c(-c1ccc(S(=O)(=O)N[C@@H](C)C(F)(F)F)cn1)n2-c1ccc(F)cn1
9 nM	CCc1cc2c(cc1F)c(C#N)c(-c1ccc(S(=O)(=O)N[C@@H](C)C(F)(F)F)cn1)n2-c1ccncc1
11 nM	Cc1cc2c(cc1F)c(C#N)c(-c1ccc(S(=O)(=O)N[C@@H](C)C(F)(F)F)cn1)n2-c1ccncc1
23 nM	CCc1cc2c(cc1F)c(C#N)c(-c1ccc(S(=O)(=O)N[C@@H](C)C(F)(F)F)cn1)n2-c1ncc(C)cn1
20 nM	Cc1cc2c(cc1F)c(C#N)c(-c1ccc(S(=O)(=O)N[C@@H](C)C(F)(F)F)cn1)n2-c1cscn1
7 nM	Cc1cc2c(cc1F)c(C#N)c(-c1ccc(S(=O)(=O)N[C@@H](C)C(F)(F)F)cn1)n2-c1cncs1
4 nM	CCc1cc2c(cc1F)c(C#N)c(-c1ccc(S(=O)(=O)N[C@@H](C)C(F)(F)F)cn1)n2-c1cnccn1
8 nM	Cc1cc2c(cc1F)c(C#N)c(-c1ccc(S(=O)(=O)N[C@@H](C)C(F)(F)F)cn1)n2-c1ccc(F)cn1

Test system: Pregnane X receptor (Homo sapiens)
Test: Activation of PXR (unknown origin) at 10 uM by reporter gene assay
Settings: not given

Activity	SMILES
59%	Cc1cc2c(cc1F)c(C#N)c(-c1ccc(S(=O)(=O)N[C@@H](C)C(F)(F)F)cn1)n2-c1ncccc1F
96%	Cc1cc2c(cc1F)c(C#N)c(-c1ccc(S(=O)(=O)N[C@@H](C)C(F)(F)F)cn1)n2-c1ncc(F)cn1

— ChEMBL document CHEMBL3120098, “Structure-activity relationship (SAR) optimization of 6-(indol-2-yl)pyridine-3-sulfonamides: identification of potent, selective, and orally bioavailable small molecules targeting hepatitis C (HCV) NS4B” (J Med Chem, 2014)
